A short description of data set [1]: Antioxidant activity assessed as DPPH radical scavenging activity incubated for 35 mins under dark condition. The class given is functional. In short, it runs like this: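 DMSO stocks (100 mM) added to freshly prepared 0.2 mM DPPH in methanol, two-fold serially diluted, kept dark 35 min, absorbance read at 517 nm. Background absorbance from a parallel methanol-only (no DPPH) plate subtracted. Scavenging % = 100 × (Acontrol−Asample)/Acontrol; n = 3; ascorbic acid positive control.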

Data set [2] can be described thus: Immunomodulatory activity in IL-17A Katushka/IL-10eGFP/Foxp3RFP reporter mouse cell trace violet-labelled CD4+ T cell derived TGF-beta1/IL-6/IL-23-polarized Th17 cells assessed as increase in IL-10 positive cell population at 5 to 20 uM measured after 3 days by flow cytomtery relative to control. The settings on record: dose 5-20 µM; time 3 day. The class given is functional. In short, it runs like this: (§1)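 Naïve CD4+ T cells from spleen and lymph nodes of 2 triple reporter mice, CellTrace Violet-labelled, polarized in Click's medium with 5% FBS, anti-CD3/anti-CD28, anti-IFNγ, anti-IL-4, IL-23, IL-6 and TGF-β1. Compound or DMSO added after 1–3 days, cultured 3 more days; flow cytometry on viable CD4+ cells (IL-17A Katushka, IL-10 eGFP). Fold change vs DMSO; n = 4.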

Data set [3] in a line: Immunomodulatory activity in IL-17A Katushka/IL-10eGFP/Foxp3RFP reporter mouse cell trace violet-labelled CD4+ T cell derived TGF-beta1/IL-6/IL-23-polarized Th17 cells assessed as increase in IL-10/IL-17 positive cell population at 5 to 20 uM measured after 3 days by flow cytomtery relative to control. The conditions noted are these: dose 5-20 µM; time 3 day. The class given is functional. Summed up:
as §1

A short description of data set [4]: Increase in IL-17A Katushka/IL-10eGFP/Foxp3RFP reporter mouse cell trace violet-labelled CD4+ T cell derived TGF-beta1/IL-6/IL-23-polarized Th17 cell proliferation at 10 to 20 uM measured after 3 days by flow cytomtery. The class given is toxicity, cell-based. The conditions noted are these: th17, 72 h, dose 10-20 µM, time 3 day. Summed up: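 Same Th17-polarized, CellTrace Violet-labelled reporter-mouse CD4+ T cells; compound or DMSO added after 1–3 days, then 3 more days culture. Proliferation by flow cytometry as percentage of viable CD4+ cells having undergone 7 or more divisions (CellTrace Violet dilution); n = 4.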

Data set [5] addresses T1, Aryl hydrocarbon receptor (Homo sapiens, UniProt P35869).
T1 sequence (P35869 whole entry): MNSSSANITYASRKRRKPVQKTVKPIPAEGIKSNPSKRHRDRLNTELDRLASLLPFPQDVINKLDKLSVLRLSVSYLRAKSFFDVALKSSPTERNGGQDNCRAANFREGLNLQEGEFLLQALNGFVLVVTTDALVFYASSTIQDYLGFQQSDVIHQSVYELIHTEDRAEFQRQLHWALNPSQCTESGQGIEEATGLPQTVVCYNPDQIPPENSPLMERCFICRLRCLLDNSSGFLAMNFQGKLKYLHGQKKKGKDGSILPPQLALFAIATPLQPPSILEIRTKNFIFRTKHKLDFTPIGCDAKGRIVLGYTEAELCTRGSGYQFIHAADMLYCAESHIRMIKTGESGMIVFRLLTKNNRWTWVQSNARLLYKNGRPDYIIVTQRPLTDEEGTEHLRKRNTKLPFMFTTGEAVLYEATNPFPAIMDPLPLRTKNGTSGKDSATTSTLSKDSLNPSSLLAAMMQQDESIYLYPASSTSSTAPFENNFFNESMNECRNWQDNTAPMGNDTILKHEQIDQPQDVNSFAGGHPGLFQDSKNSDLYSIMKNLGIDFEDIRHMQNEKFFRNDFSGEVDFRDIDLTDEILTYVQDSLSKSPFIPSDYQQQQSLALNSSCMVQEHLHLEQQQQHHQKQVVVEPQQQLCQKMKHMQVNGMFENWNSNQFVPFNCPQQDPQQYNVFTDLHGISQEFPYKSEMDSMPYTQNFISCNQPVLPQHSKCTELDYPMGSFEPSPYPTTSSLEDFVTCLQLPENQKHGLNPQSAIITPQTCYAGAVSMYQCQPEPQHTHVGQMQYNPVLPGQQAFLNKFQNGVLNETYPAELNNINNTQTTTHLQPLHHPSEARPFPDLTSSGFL
The data set is described as follows: Agonist activity at AhR in human HT29-Lucia AhR cells measured after 24 hrs by Quanti-luc gold luminescence assay. The class given is cell-based. The settings on record: DDE = dose-dependent effect. Summed up: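 HT29-Lucia AhR reporter cells seeded ~50,000 cells/well; ligand or DMSO vehicle added (ITE positive control, unstimulated negative control) for 24 h. Secreted Lucia luciferase in supernatant detected with QUANTI-Luc Gold luminescence. Triplicate; expressed as fold-change relative to DMSO-treated cells.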

Data set [6] concerns Th17. The experiment in a line: Immunomodulatory activity in IL-17A Katushka/IL-10eGFP/Foxp3RFP reporter mouse cell trace violet-labelled CD4+ T cell derived TGF-beta1/IL-6/IL-23-polarized Th17 cells assessed as increase in IL-17 positive cell population at 5 to 20 uM measured after 3 days by flow cytomtery. The class given is functional, cell-based. The settings on record: dose 5-20 µM, time 3.0 day. Summed up:
as §1

For data set [7], the system named is Th17. The experiment in a line: Immunomodulatory activity in IL-17A Katushka/IL-10eGFP/Foxp3RFP reporter mouse cell trace violet-labelled CD4+ T cell derived TGF-beta1/IL-6/IL-23-polarized Th17 cells assessed as increase in IL-10/IL-17 positive cell population at 5 to 20 uM measured after 3 days by flow cytomtery. The conditions noted are these: dose 5-20 µM, time 3.0 day. The class given is functional, cell-based. Summed up:
as §1

Molecules are shown by their SMILES. pEC50: −log10 of the molar value. The source made the active and inactive calls. No cut-off for these calls is given here.

Consider `O=c1[nH]c(=O)c2nc(-c3c[nH]c4ccccc34)c(=O)n(C[C@H](O)[C@H](O)[C@H](O)CO)c2[nH]1`, for which the pEC50 in data set [1] is 4.49. The “fold change (FC)” value in data set [2] and in data set [3] was 2 in each case. Further, the Activity result in data set [4] is “Non-Toxic”; in data set [5] it was “Dde”.
On to `O=c1[nH]c(=O)c2nc(-c3ccccc3)c(=O)n(C[C@H](O)[C@H](O)[C@H](O)CO)c2[nH]1`, for which the outcome in data set [1] was Active.
As to `O=c1[nH]c(=O)c2nc(-c3ccc(O)cc3)c(=O)n(C[C@H](O)[C@H](O)[C@H](O)CO)c2[nH]1`, in data set [1], the outcome was Active.
Turning to `O=C1O[C@H]([C@@H](O)CO)C(O)=C1O` [ASCORBIC ACID], in data set [1], the pEC50 was 4.52. Further, the result in data set [6] and in data set [7] was Active.

The values above are taken from ChEMBL document CHEMBL5126663, “Cellular Stress-Induced Metabolites in Escherichia coli” (J Nat Prod, 2022).
